Experimental data collected from several papers.
Each line is one published result; the experiments were not run side by side.
Target: Serine/threonine-protein kinase MARK1 (MARK1, Homo sapiens, UniProt Q9P0L2)

SMILES | assay | setting | remaining binding
Cc1cc(NC(=O)c2cccc(S(F)(F)(F)(F)F)c2)cc(-n2ccn3nc(-c4cccnc4)cc23)c1 | cell-free assay, competition with immobilised ligand | 1 µM | 100%
CCN1CCN(Cc2ccc(C(=O)Nc3ccc(C)c(Oc4ccc5c(c4)CC(=O)N5)c3)cc2C(F)(F)F)CC1 | binding, competition with immobilised ligand | 1 µM | 100%
Cc1cnn2ncc(-c3ccnc(N(C)C)n3)c2c1 | binding | 1 µM | 98%
CNC(=O)[C@@H]1CC[C@@H](n2c(-c3ccc4cnccc4c3)nc3ccc(C(=O)NCc4cccc(C(N)=O)c4)cc32)C1 | binding, competition with immobilised ligand | 1 µM | 94%
CN(C)c1ncc(F)c(-c2cnn3ncccc23)n1 | binding | 1 µM | 100%
Cn1cc(Cl)c2c(Oc3c(F)cc(Nc4cc(Cl)nc(N)n4)cc3F)ccnc21 | cell-free assay, competition with immobilised ligand | 0.1 µM | 100%
O=C(c1ccc(Nc2ncc(Cl)c(-c3cc4ccccc4s3)n2)cc1)N1CCC(N2CCCC2)CC1 | binding, competition with immobilised ligand | 1 µM | 27%
C[C@H]1CCN(c2nccc(-c3cnn4ncccc34)n2)C1 | binding | 1 µM | 92%
CC(C)(O)c1cncc(-c2nc3ccc(F)cc3n2C2CC2)c1 | cell-free assay, competition with immobilised ligand | 1 µM | 100%
C=CC(=O)N1CCC(C(=O)NCC(=O)N2CCN(c3nc(-c4cnc(N)nc4C(F)F)nc(N4CCOCC4)n3)CC2)CC1 | binding, competition with immobilised ligand | 1 µM | 100%
N[C@@H]1CCN(c2nccc(-c3cnn4ncccc34)n2)C1 | binding | 1 µM | 100%
C[C@@H](c1ccc(-n2cnc3c(N)ncnc32)cc1)N1CCc2nn(C)c(Cc3ccccc3)c2C1=O | binding, competition with immobilised ligand | 0.1 µM | 88%
O=C(c1ccc(Nc2nccc(-c3cc4ccccc4s3)n2)cc1)N1CCC(N2CCCC2)CC1 | binding, competition with immobilised ligand | 1 µM | 62%
COCCOc1nc(-c2ccc(Cl)nc2)nc2c1CN(C(=O)c1ncn3ccccc13)CC2 | cell-free assay, competition with immobilised ligand | 0.1 µM | 100%
O=C(NCC1CCOCC1)c1n[nH]cc1NC(=O)c1c(F)cccc1F | binding, competition with immobilised ligand | 1 µM | 100%
F[C@@H]1CCN(c2nccc(-c3cnn4ncccc34)n2)C1 | binding | 1 µM | 100%
O=C(c1ccc(Nc2ncc(Cl)c(-c3ccc(Cl)s3)n2)cc1)N1CCC(N2CCCC2)CC1 | binding, competition with immobilised ligand | 1 µM | 24%
c1cnn2ncc(-c3ccnc(N4CCC45COC5)n3)c2c1 | binding | 1 µM | 91%
COc1ccc2cc(OCC3(C(=O)O)CN(C(=O)c4ccc(F)cc4)C3)ccc2c1 | cell-free assay, competition with immobilised ligand | 1 µM | 100%
COc1cnc(Nc2cccc(S(N)(=O)=O)c2)nc1N1CCN(c2ccccc2)C(=O)C1 | binding, competition with immobilised ligand | 1 µM | 95%
COc1cc(-c2cn(C3CCc4c(F)cccc4N(CC(F)(F)F)C3=O)nn2)ccc1-n1cnc(C)c1 (stereo not shown) | cell-free assay, competition with immobilised ligand | 1 µM | 100%
Nc1ncc2c(n1)-c1c([nH]c3ccc(C#CC4CC4)cc13)CCCC2 | binding, competition with immobilised ligand | 1 µM | 98%
